# KCNK9 inh: KCNK9 potassium channel inhibitors, primary screen, HEK293 cells, thallium flux | Potassium channel subfamily K member 9 (Homo sapiens), Q9NPC2 | FluxOR thallium flux fluorescence; hits give low values | B-score at 10 µM | actives 1.2% (n = 310,000) | AID 488922, 2010;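 active = ratio B-score over 3 SD below the library mean, with starting fluorescence within 5 SD of its mean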;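 also: negative B-score means less thallium flux so channel inhibition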
# hERG protect: hERG rescue from dofetilide block, primary screen, cell-based, CHO-hERG, FluxOR thallium flux, dofetilide IC70; Voltage-gated inwardly rectifying potassium channel KCNH2 (Homo sapiens), Q12809; dofetilide IC70 present; AID 1511, 2009; activation (rescue from dofetilide block), less the hit threshold, % at 10 µM; actives 0.51% (n = 310,000);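 active = activation above the mean of controls blocked by dofetilide plus 5 SD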;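 also: thallium influx through hERG after potassium depolarization seen as dye fluorescence rise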
# KCNQ1 block: inhibitors of human KCNQ1 channel, primary screen, cell-based, thallium flux, high-throughput; B-score at 10 µM; AID 2642, 2010; Potassium voltage-gated channel subfamily KQT member 1 (Homo sapiens), P51787; actives 1.3% (n = 310,000); CHO-K1 KCNQ1, FluxOR thallium flux fluorescence; hits give high values;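 active = compounds whose thallium flux B-score, printed positive for inhibition, exceeds three library SD while starting fluorescence stays within three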;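 also: channel opened by potassium depolarization with thallium stimulus after 20 min compound exposure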
# Target sequence (P51787 whole entry, looked up): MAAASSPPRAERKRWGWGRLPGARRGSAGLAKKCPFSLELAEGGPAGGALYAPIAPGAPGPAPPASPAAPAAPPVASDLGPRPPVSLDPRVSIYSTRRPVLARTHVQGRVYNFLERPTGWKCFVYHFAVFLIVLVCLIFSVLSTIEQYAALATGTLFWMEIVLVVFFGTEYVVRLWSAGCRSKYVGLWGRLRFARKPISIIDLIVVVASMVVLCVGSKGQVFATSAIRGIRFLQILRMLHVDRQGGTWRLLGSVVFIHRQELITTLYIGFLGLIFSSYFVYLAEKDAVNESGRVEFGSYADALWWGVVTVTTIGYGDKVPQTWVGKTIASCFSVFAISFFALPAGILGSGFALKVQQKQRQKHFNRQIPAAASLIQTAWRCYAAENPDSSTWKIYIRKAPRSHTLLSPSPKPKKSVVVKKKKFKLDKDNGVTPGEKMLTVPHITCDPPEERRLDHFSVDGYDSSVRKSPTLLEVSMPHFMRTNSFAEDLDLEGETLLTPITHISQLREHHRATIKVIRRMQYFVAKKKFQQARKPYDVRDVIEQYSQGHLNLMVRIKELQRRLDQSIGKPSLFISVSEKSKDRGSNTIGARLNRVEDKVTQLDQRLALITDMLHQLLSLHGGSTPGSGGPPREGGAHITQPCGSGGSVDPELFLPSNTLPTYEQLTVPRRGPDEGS
# KCNQ1 act: potentiators or activators of KCNQ1 channel, primary screen, cell-based, thallium flux, high-throughput | AID 2648, 2010 | Potassium voltage-gated channel subfamily KQT member 1 (Homo sapiens), P51787 | B-score at 10 µM | actives 0.35% (n = 310,000) | CHO-K1 KCNQ1, thallium flux FluxOR fluorescence; hits give high values;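 active = fluorescence ratio B-score, a plate-corrected score, at least three library SD, with initial intensity B-score within 5 SD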
#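 Doses: Single concentration per compound, DMSO matched to controls | Test system: KCNQ1-transfected CHO-K1 cells | Timing: 90 min dye loading and 20 min compound exposure, both at room temperature | Measured by: Kinetic FluxOR thallium fluorescence, 10-s 1-Hz baseline, 110-s post-stimulus read | Medium: Assay buffer with matched DMSO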
# KCNK3 inh: human KCNK3 channel inhibitors, primary screen, CHO cells, FluxOR thallium flux, B-score; Potassium channel subfamily K member 3 (Homo sapiens), O14649; FluxOR fluorescence; hits give low values; B-score at 10 µM; actives 0.84% (n = 340,000); AID 602410, 2012;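 active = B-score under library mean minus 4 SD, starting fluorescence ratio at most library mean plus 5 SD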;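 also: more negative B-score means stronger inhibition of thallium flux through KCNK3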
# * = called active by the depositor; i = inactive; x = no result given. This is a sample that favours compounds with a hit; in the whole collection about 3.1% have one here.
SMILES,KCNK9 inh,hERG protect,KCNQ1 block,KCNQ1 act,KCNK3 inh
CCOC(=O)/C(=C/C=C1\Sc2cc(C)c(C)cc2N1CC)C(C)=O,i,-37,13*,i,i
O=C(COc1ccccc1/C=C1\SC(=S)NC1=O)Nc1ccc(F)cc1,x,x,x,x,i
CC1Cc2ccccc2N1C(=O)CSc1ccccc1 (stereo not drawn),i,-14,i,i,i
CCOCCCNC(=O)C(c1ccc(Cl)cc1)N1CCC2(CC1)OCCO2 (stereo not drawn),i,8.6*,i,i,i
CCN(Cc1nc2ccccc2c(=O)[nH]1)C(=O)c1ccc(C)c(NC(=O)c2ccco2)c1,x,x,x,x,i
O=C(Cc1ccccc1)NC1CCN(Cc2ccccc2)CC1,i,-2,i,i,i
S=c1nc(-c2ccc(Br)cc2)oc2c1CCCC2,i,14*,i,i,i
CCN(C(=O)CSc1nc2ccccc2c(=O)n1-c1ccccc1F)C1CCS(=O)(=O)C1 (stereo not drawn),x,x,x,x,-11*
CC(C)(C)c1ccc(C(=O)Nc2ccc(NC(=O)C(=O)O)cc2)o1,i,-14,i,i,i
Cc1cc(C)n(CCC(=O)N/N=C/c2ccc(Br)c([N+](=O)[O-])c2)n1,i,-17,6*,i,i
Cn1c(=O)c([N+](=O)[O-])c(Cl)c2ccccc21,i,-30,9*,i,i
Cc1ccc(-c2nc(CSc3nc4ccccc4c(=O)n3C)cs2)cc1,i,-7,i,i,i
Cc1ccc(NC(=O)CSCC(=O)Nc2cc(Cl)ccc2N2CCOCC2)cc1,i,-15,6*,i,i
O=C(CCc1nnc2ccc(NCc3ccco3)nn12)Nc1ccccc1F,i,-9,i,i,i
O=C(CSc1nnc(-c2ccncc2)n1Cc1ccco1)Nc1ccccc1F,-6.9*,-6,i,i,i
CC(=O)Nc1ccc(-n2c(C)nc(=O)c(-c3ccccc3)c2C)cc1,i,4.7*,i,i,i
Cc1cccc(NS(=O)(=O)c2cc3c(cc2C)NC(=O)CO3)c1,i,-7,i,i,i
CC(OC(=O)Nc1cccc(Cl)c1)C(=O)OC1CCCCC1 (stereo not drawn),x,x,x,x,i
O=C(c1ccco1)N1CCN(c2nc(C3CC3)nc3c2nnn3Cc2ccccc2Cl)CC1,i,-11,6*,i,i
CCN(CC(=O)NCc1cccs1)C(=O)c1cccc(S(=O)(=O)N2CCc3ccccc32)c1,i,-2,i,i,i
CN1/C(=C/C(=O)c2nc(S(C)(=O)=O)ncc2Cl)C(C)(C)c2ccccc21,i,-17,6*,i,i
CCc1ccc(/C=c2\s/c(=C\C(=O)C(C)(C)C)[nH]c2=O)cc1,i,4,i,i,i
CC(=O)N1c2ccc(S(=O)(=O)N3CCCC3)cc2CC1C(=O)Nc1cc(C)cc(C)c1 (stereo not drawn),i,-10,i,i,i
Cc1cc(C(=O)CN2C(=O)NC3(CCCCC3C)C2=O)c(C)n1Cc1cccs1 (stereo not drawn),i,-8,i,i,i
CCOc1ccc(NC(=O)CN2C(=O)CSC2=O)cc1,i,-18,i,i,i
SMILES,KCNK9 inh,hERG protect,KCNQ1 block,KCNQ1 act,KCNK3 inh
CCOc1ccc(C(=O)NCC(C)NC(=O)c2ccc(OCC)cc2)cc1 (stereo not drawn),i,-4,14*,i,i
N#CC1=C(N)SC(N)=C(C#N)C1c1ccc(C(F)(F)F)cc1,i,-7,i,53*,x
COC(=O)Cc1c[nH]c2cccc(OCC(O)CN(Cc3ccc([N+](=O)[O-])cc3)C(C)(C)C)c12 (stereo not drawn),-7.8*,-11,i,i,i
Cc1ccc2nc(-c3ccccc3)cc(C(=O)N3CCN(c4ccccc4O)CC3)c2c1,i,-35,12*,i,i
CC(=O)C1=C(C)NC(SCC(=O)c2ccccc2)=C(C#N)C1c1ccco1 (stereo not drawn),i,0,i,i,x
O=C(NCCC(c1ccccc1)c1ccccc1)c1cccs1,-7*,-4,i,i,i
Cc1cc(C)nc(CCNC(=O)CC2C(=O)NCCN2Cc2ccccc2)n1 (stereo not drawn),i,-6,i,i,i
COc1ccc(C(=O)N2CCC(c3ccccc3)CC2)c(OC)c1OC,i,5.9*,i,i,i
CC(C)(C)c1ccc(-c2cc(C(=O)NNC(=O)Nc3ccccc3)c3ccccc3n2)cc1,i,-6,i,i,-10*
CC(C)(C)N1C(=O)c2ccc(C(=O)Nc3cc(C(=O)O)cc(C(=O)O)c3)cc2C1=O,i,-9,i,i,i
CCCCN1C(=O)C(=Nc2cccc3cnccc23)c2ccccc21,-7.2*,-14,i,i,i
CCCCCCc1cc2cc(S(=O)(=O)c3ccc(Cl)cc3)c(=O)oc2cc1O,i,-1,11*,i,i
CC(C)n1c(=O)[nH][nH]c1=S,i,-4,i,i,i
Cc1cccc(S(=O)(=O)c2c(N)n(Cc3ccco3)c3nc4ccccc4nc23)c1,i,-10,6*,i,i
O=S(=O)(NCCN1CCN(S(=O)(=O)c2ccccc2F)CC1)c1ccccc1F,x,x,x,x,i
COC(=O)c1ccc(CN2CCN(CCC(C)C)C(CCO)C2)cc1 (stereo not drawn),i,-18,6*,i,i
CCN(CC(=O)NCc1ccc(Cl)cc1)S(=O)(=O)c1ccc(NC(C)=O)cc1,i,-19,i,i,i
CC[C@H](C)[C@@H](CNC)NC[C@@H](Cc1ccc(O)cc1)NCC(C)(C)C,i,-10,i,i,i
Cc1ccc(C2CC(=O)NC(SCc3ccccc3)=C2C#N)cc1 (stereo not drawn),i,-11,i,i,i
COc1ccc(/C=C/C(=O)NCCCN2CCOCC2)cc1,i,-8,i,i,i
COc1ccc(C2(C)CC(C)(C)Nc3ccccc32)cc1 (stereo not drawn),i,-12,i,8*,i
COC(=O)c1c(NC(=O)Cn2nc(C(F)F)cc2C(F)F)sc(C)c1C,i,-6,i,i,i
CCn1c2ccccc2c2cc(/C=N/NC(=O)c3ccccc3)ccc21,i,6.4*,i,i,i
OCC[C@@H]1C[C@@H](O)[C@H](O)[C@]2(CCCO2)O1,i,-3,i,i,i
CC(C)Cn1c(O)c(N=NC(=O)c2cccc(S(=O)(=O)N3CCCCC3)c2)c2ccccc21,-7.9*,-10,i,i,i
O=c1c2ccccc2c(C=Nc2cccc(S(=O)(=O)NCc3ccco3)c2)c(O)n1-c1ccc(Cl)cn1,i,-9,i,i,i
CC(NC(=S)Nc1ccc(F)cc1)c1ccccc1 (stereo not drawn),i,-2,i,i,i

# Compound activity (PubChem)
